These results are taken from PMC11062432 (The Plant Cell, 2023).

As a reminder, the Kd is a measure of binding affinity in units of concentration.

Test [1] deals with root growth. Particulars: overexpression or application of the peptide; ref Matos et al. 2008; Li et al. 2022; cited from earlier work.
Test [2] relates to plasma membrane H^+-ATPase2. The settings on record: roots; ref Haruta et al. 2014; cited from earlier work.
Test [3] relates to ANX1. The experiment in a line: Pull-down assay, ANX1 ectodomain. In kind it is binding, Arabidopsis thaliana. The settings on record: Flag-tagged ectodomain, His-tagged ZmRALFs. In a few lines: (§1)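 FLAG-tagged Arabidopsis receptor ectodomains (from earlier work) were mixed with maize RALF mature peptides. The peptides were TrxA-His fusions expressed in E. coli BL21 (1 mm IPTG, 30 °C, 3–4 h), Ni-NTA-purified and desalted. The mix sat in 20 mm Tris pH 7.5, 1% CA630, rotating at 4 °C for 2 h. Ni-NTA beads were then added for 2 h more, followed by 5 washes. Read-out: SDS-PAGE and Western blot, anti-His and anti-FLAG.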

In test [4] the test system is BUPS1. The test is described as follows: Pull-down assay, BUPS1 ectodomain. In kind it is binding, Arabidopsis thaliana. Particulars: Flag-tagged ectodomain, His-tagged ZmRALFs. The essentials: as §1
Test [5] concerns CrRLK1Ls. The test is described as follows: Interaction of RALFs with CrRLK1Ls, overall. The format is binding. Particulars: discussion summary.
In test [6] the test system is ANX2. The experiment in a line: Pull-down assay, ANX2 ectodomain. In kind it is binding, Arabidopsis thaliana. Particulars: Flag-tagged ectodomain, His-tagged ZmRALFs. The essentials: as §1
Test [7] has as its system BUPS2. The test is described as follows: Pull-down assay, BUPS2 ectodomain. The format is binding, Arabidopsis thaliana. Particulars: Flag-tagged ectodomain, His-tagged ZmRALFs. In a few lines: as §1
The subject of test [8] is ZmPEX4. The experiment in a line: Pull-down assay, full-length ZmPEX4. In kind it is binding, Zea mays. Particulars: MBP-tagged full-length ZmPEX4, ZmRALFs. In a few lines:
(§2)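 MBP-tagged maize partners were expressed in E. coli BL21 (0.1–0.5 mm IPTG, 30 °C, 3–4 h), amylose-purified, eluted with maltose and desalted. Partners: LLGs without signal peptide, PEX2 N-terminal LRR domain, PEX4. Each was incubated with His-tagged maize RALFs in 20 mm Tris pH 7.5, 1% CA630 at 4 °C for 2 h, then Ni-NTA pull-down for 2 h and 5 washes. Read-out: SDS-PAGE and Western blot, anti-His and anti-MBP.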

For test [9], the system named is ZmLLG1. The test is described as follows: Pull-down assay, ZmLLG1. The format is binding, Zea mays. Particulars: MBP-tagged LLG, His-tagged RALFs. The essentials:
as §2

Test [10] deals with ZmLLG2. The experiment in a line: Pull-down assay, ZmLLG2. The format is binding, Zea mays. Particulars: MBP-tagged LLG, His-tagged RALFs. In a few lines:
as §2

The test system of test [11] is ZmPEX2. The experiment in a line: Pull-down assay, LRR domain of ZmPEX2. In kind it is binding, Zea mays. The settings on record: MBP-tagged N-terminal LRR domain of ZmPEX2, ZmRALFs. In a few lines: as §2
In test [12] the target is 6xHis-ZmRALF3 (predicted mature peptide, pET53-DEST, refolded) (maize (Zea mays)). The experiment in a line: MST.
Test [13] addresses 6xHis-ZmRALF1 (predicted mature peptide, pET53-DEST, refolded) (maize (Zea mays)). The test is described as follows: MST.
Test [14] addresses 6xHis-ZmRALF2 (predicted mature peptide, pET53-DEST, refolded) (maize (Zea mays)). The test is described as follows: MST.

Bridge positions count the residues as written; N and C are the ends. Ends that are not written are not given here.

On to “AtRALF1: Clade IA Arabidopsis RALF (ATTKYISYQSLKRNSVPCSRRGASYYNCQNGAQANPYSRGCSKIARCRS; not fully specified; ends and bridges not checked; UniProt Q9SRY3 72-120, looked up)”, for which the “effect on root growth” value in [1] was “inhibited rapid root growth”. For the same substance, the “effect on H^+-ATPase2 via FER” value in test [2] was “inhibition of plasma membrane H^+-ATPase2 explaining extracellular alkalinization”.

As for “MARLALVAAVVLCLLLATGPQGAISAEGMVSFDNLISCKVLGNCDKNLGPEASRPGKPANDYTRGCNPITGCRG (disulfide (positions not given here)) [ZmRALF1]”, the interaction in pull-down entry in [3] was “did not interact with Arabidopsis CrRLK1Ls”; in test [4] it was “did not interact with Arabidopsis CrRLK1Ls”; in test [6], “did not interact with Arabidopsis CrRLK1Ls”; in [7], “very weak interaction”. The “interaction with CrRLK1Ls in words” value in test [5] was “very low (almost unspecific) binding”.

Take “MARLGAGAVLALLVAVAAVAAFLAVPASAKSGELSAMGLLAAKGGSGAGPQKCSGAVGECDVDEAEELGLSGGGLGSDDAVRRTLAQRKPTNRYISYAALRADQVPCNKRGRSYYSNCEAQKAANPYRRGCSAITRCARNMN (disulfide (positions not given here)) [ZmRALF2]”: the interaction in pull-down result in [3] was “interacted more strongly with ANX1/2 and BUPS1/2 compared with ZmRALF3”; in test [4], “interacted more strongly with ANX1/2 and BUPS1/2 compared with ZmRALF3”; in [8] it was “interacted with both ZmPEX proteins”; in test [9], “interacted with ZmLLG1/2”; in [10], “interacted with ZmLLG1/2”; in [6] it was “interacted more strongly with ANX1/2 and BUPS1/2 compared with ZmRALF3”. For the same substance, the interaction in pull-down result was “interacted with both ZmPEX proteins” in test [11]; “interacted more strongly with ANX1/2 and BUPS1/2 compared with ZmRALF3” in [7].

Consider “MARLGAGAVLTLLLAVAAAAAFLAVPASAKVGDLSAVEFVAARGSSIPGQRSSKCSGAVGECGVDEEEELGLSGGGGIGAGDALRRTLAQRKPTNRYISYAALRADQVPCNKRGRSYYTNCAAQTAANPYRRGCSAITRCARSMN (disulfide (positions not given here)) [ZmRALF3]”, for which the interaction in pull-down result in [8] was “interacted with both ZmPEX proteins”; in test [9], “interacted with ZmLLG1/2”; in [10], “interacted with ZmLLG1/2”; in test [11], “interacted with both ZmPEX proteins”.

For “MBP-tagged ectodomain of ZmFERL1 (domain or fragment)”, in [12], the Kd is 1.73 µM.

Turning to “MGEAKLNNVTVLLVALLLLSSGVQDAAAMPGTLNYDAIVADEPNGKNKDLYRPVANANKYTRGCEPIERCRGAR (disulfide 64-70 (inferred)) [ZmRALF5]”, the interaction in pull-down entry in [3], in test [4] and in test [6] was “did not interact with Arabidopsis CrRLK1Ls” each time.

On to “ZmFERL7 ectodomain as used in MST (tag not told: MBP or GST construct) (domain or fragment)”, for which the Kd is 3.53 µM in test [13] and 0.615 µM in [14].

Turning to “ZmFERL9 ectodomain as used in MST (tag not told: MBP or GST construct) (domain or fragment)”, the Kd in [13] is 1.9 µM; in test [14], 0.545 µM.
